Test results taken from ChEMBL document CHEMBL4017491, “Phthalazino[1,2-b]quinazolinones as p53 Activators: Cell Cycle Arrest, Apoptotic Response and Bak-Bcl-xl Complex Reorganization in Bladder Cancer Cells” (J Med Chem, 2017).

System: T-24
Test: Cell cycle arrest in human T24 cells assessed as reduction in cell size at 5 uM after 48 hrs by FACS analysis relative to control
Format: functional
Parameters: scale not given: the % may be the effect or the level left
Summary of the method: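 T24 cells treated for 48 h with 5 μM or DMSO, then ethanol-fixed and PI-stained. Relative cell size taken as mean forward scatter (FSC-H) by flow cytometry, compared with control.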

## CN(C)CCNc1nn2c(=O)c3cc(Br)ccc3nc2c2ccccc12
  Activity: 87.7%
